Active and inactive are the calls of the source. The rule behind the calls is not given here.
Experiments:
MCF7 [1] = assay: Anticancer activity against human MCF7 cells assessed as cell viability at 10 uM after 72 hrs by sulforhodamine B assay relative to control; format: functional; details: MCF7, 72 h, read-out: Activity
MCF7 [2] = assay: Anticancer activity against human MCF7 cells assessed as cell viability at 30 uM after 72 hrs by sulforhodamine B assay relative to control; format: functional; details: MCF7, 72 h, read-out: Activity
Hs-578T [3] = assay: Anticancer activity against human Hs 578T cells assessed as cell viability at 10 uM after 72 hrs by sulforhodamine B assay relative to control; format: functional; details: read-out: Activity
Hs-578T [4] = assay: Anticancer activity against human Hs 578T cells assessed as cell viability at 30 uM after 72 hrs by sulforhodamine B assay relative to control; format: functional; details: read-out: Activity
[5] = Cytotoxicity against human MCF10A cells assessed as cell viability at 10 uM after 72 hrs by sulforhodamine B assay relative to control; format: cell-based, MCF-10A; details: read-out: Activity
[6] = Cytotoxicity against human MCF10A cells assessed as cell viability at 30 uM after 72 hrs by sulforhodamine B assay relative to control; format: cell-based, MCF-10A; details: read-out: Activity
MCF7 [7] = assay: Anticancer activity against human MCF7 cells after 72 hrs by sulforhodamine B assay; format: functional, cell-based; details: MCF7, 72 h
Method in brief: (§1)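 Cells seeded at 3000 cells/100 µL per well, left to adhere overnight (18-20 h), then exposed to a range of compound concentrations for 72 h. Vehicle control was 0.5% DMSO. Cytotoxicity was read by sulforhodamine B at 490 nm, with 690 nm as background. IC50 came from sigmoidal variable-slope nonlinear regression on log-transformed data, from at least three independent experiments, each in triplicate.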

Hs-578T [8] = assay: Anticancer activity against human Hs 578T cells after 72 hrs by sulforhodamine B assay; format: functional, cell-based; method in brief: as §1
MCF-10A [9] = assay: Cytotoxicity against human MCF10A cells after 72 hrs by sulforhodamine B assay; format: cell-based; method in brief: as §1
MCF7 [10] = assay: Antimigratory activity against human MCF7 cells assessed as reduction in cell migration at half IC50 to IC50 after 12 to 48 hrs by microscopy based wound healing assay; format: functional
Method in brief: (§2)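 Wound healing: MCF-7 cells plated at 9.0 × 10^5 per 2 mL and grown overnight to confluence. Two scratches made with a pipette tip, then wash with PBS. Treatment at IC50 or ½ IC50, or 0.5% DMSO. Four positions per wound were imaged at 0, 12, 24 and 48 h at 100x. Migration distances were measured and normalised to control. Three independent experiments.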

MCF7 [11] = assay: Antiproliferative activity against human MCF7 cells at IC50 after 48 hrs by Brdu incorporation assay relative to control; format: functional
Method in brief: (§3)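 Labelling with 20 µM BrdU (final) for 6 h. FixDenat 30 min, then anti-BrdU-POD 90 min at room temperature. Substrate colour for 5-10 min, stopped with H2SO4, absorbance at 450 nm (reference 690 nm). Cell-free blanks included. At least three independent experiments in triplicate.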

MCF7 [12] = assay: Induction of apoptosis in human MCF7 cells assessed as increase in early apoptotic cells at IC50 after 48 hrs by Annexin-V-FITC/propidium iodide staining based flow cytometry; format: functional, cell-based
Method in brief: (§4)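 Floating and adherent cells were pooled and resuspended in binding buffer. Staining with FITC-annexin V and PI for 15 min at room temperature in the dark, followed by flow cytometry quadrant analysis normalised to untreated cells. Two independent experiments, triplicates within each.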

MCF7 [13] = assay: Induction of apoptosis in human MCF7 cells assessed as increase in late apoptotic cells at IC50 after 48 hrs by Annexin-V-FITC/propidium iodide staining based flow cytometry; format: functional, cell-based; method in brief: as §4
MCF7 [14] = assay: Induction of apoptosis in human MCF7 cells assessed as increase in cleaved PARP level at IC50 after 24 hrs by Western blot analysis; format: functional, cell-based
Method in brief: (§5)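 MCF-7 cells at 70-80% confluence were treated at IC50 or with 0.5% DMSO for 24 h. Lysis in Tris/NaCl/EDTA buffer with NP-40, Triton X-100, phosphatase and protease inhibitors. 20 µg protein run on 12% SDS-PAGE and transferred to nitrocellulose. Probed overnight at 4 °C with anti-PARP (1:500) or anti-BIM (1:1000), then HRP secondaries and chemiluminescence. At least two independent experiments.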

MCF7 [15] = assay: Induction of apoptosis in human MCF7 cells assessed as increase in Bim level at IC50 after 24 hrs by Western blot analysis; format: functional, cell-based; method in brief: as §5
MCF7 [16] = assay: Cell cycle arrest in human MCF7 cells assessed as DNA fragmentation at IC50 after 48 hrs by propidium iodide staining based flow cytometry; format: functional
Method in brief: (§6)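 MCF-7 cells seeded at 2.5×10^5 per well and grown overnight. […] Cells fixed in 70% ethanol for at least 30 min at 4 °C, then stained with PI (50 µg/mL) plus RNase A and Triton X-100 for 1 h in the dark at […]. Flow cytometry with 488 nm excitation gave the phase distribution. Two independent biological replicates.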

MCF7 [17] = assay: Cell cycle arrest in human MCF7 cells assessed as accumulation at sub-G0/G1 phase at IC50 after 48 hrs by propidium iodide staining based flow cytometry; format: functional; method in brief: as §6
MCF7 [18] = assay: Induction of microtubule disruption in human MCF7 cells at IC50 after 12 hrs by DAPI staining based microscopic analysis; format: cell-based
Method in brief: (§7)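 MCF-7 cells seeded at 2.0×10^5 per well and incubated overnight. Treatment at IC50 for 12 h, with 0.5% DMSO vehicle and paclitaxel (2 µM) as reference. Fixation in methanol for 20 min at -20 °C and blocking in 5% BSA. β-tubulin antibody (1:200) for 2 h, fluorescent secondary for 1 h, and DAPI nuclear counterstain. Confocal imaging with a 60x oil objective, 405/488 nm excitation.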

MCF7 [19] = assay: Antiproliferative activity against human MCF7 cells after 72 hrs in presence of doxorubicin by sulforhodamine B assay; format: functional, cell-based; details: MCF7, 72 h
MCF-10A [20] = assay: Cytotoxicity against human MCF10A cells after 72 hrs in presence of doxorubicin by sulforhodamine B assay; format: cell-based
[21] = Selectivity index, ratio of IC50 for human MCF10A cells in presence of doxorubicin to IC50 for human MCF7 cells in presence of doxorubicin; format: toxicity; details: MCF10A cells and MCF7 cells, read-out: Ratio IC50
MCF7 [22] = assay: Induction of apoptosis in human MCF7 cells assessed as decrease in Bcl-xL level at IC50 after 48 hrs by Western blot analysis
MCF7 [23] = assay: Antiproliferative activity against human MCF7 cells at half IC50 to IC50 after 24 to 48 hrs by Brdu incorporation assay; format: functional, cell-based; method in brief: as §3
MCF7 [24] = assay: Induction of apoptosis in human MCF7 cells at IC50 after 48 hrs by Annexin-V-FITC/propidium iodide staining based flow cytometry; format: functional, cell-based; method in brief: as §4
MCF7 [25] = assay: Cell cycle arrest in human MCF7 cells at IC50 after 48 hrs by propidium iodide staining based flow cytometry; format: functional; method in brief: as §6
MCF7 [26] = assay: Antimigratory activity against human MCF7 cells assessed as reduction in cell migration at half IC50 to IC50 after 48 hrs by microscopy based wound healing assay relative to control; format: functional; set-up: scale not given: the % may be the effect or the level left; method in brief: as §2
MCF7 [27] = assay: Cell cycle arrest in human MCF7 cells assessed as accumulation at G2/M phase at IC50 after 48 hrs by propidium iodide staining based flow cytometry; format: functional; method in brief: as §6
MCF7 [28] = assay: Cell cycle arrest in human MCF7 cells assessed as reduction in G0/G1 population at IC50 after 48 hrs by propidium iodide staining based flow cytometry; format: functional; method in brief: as §6
MCF7 [29] = assay: Induction of microtubule disruption in human MCF7 cells assessed as cell detachment at IC50 after 12 hrs by DAPI staining based microscopic analysis; method in brief: as §7
MCF7 [30] = assay: Induction of microtubule disruption in human MCF7 cells assessed as cell shrinkage at IC50 after 12 hrs by DAPI staining based microscopic analysis; method in brief: as §7
MCF7 [31] = assay: Induction of microtubule disruption in human MCF7 cells assessed as cell rounding at IC50 after 12 hrs by DAPI staining based microscopic analysis; method in brief: as §7
MCF7 [32] = assay: Induction of microtubule disruption in human MCF7 cells assessed as nuclei contraction at IC50 after 12 hrs by DAPI staining based microscopic analysis; format: cell-based
MCF7 [33] = assay: Induction of microtubule disruption in human MCF7 cells assessed as nuclei condensation at IC50 after 12 hrs by DAPI staining based microscopic analysis; format: cell-based
MCF7 [34] = assay: Inhibition of beta-tubulin polymerization in human MCF7 cells assessed as increase in beta-tubulin levels at IC50 after 24 hrs by Western blot analysis; format: cell-based

| IC50 (MCF7 [7]) | IC50 (Hs-578T [8]) | IC50 (MCF7 [19]) | Structure (SMILES) | viability at 10 µM (MCF7 [1]) | viability at 30 µM (MCF7 [2]) | viability at 10 µM (Hs-578T [3]) | viability at 30 µM (Hs-578T [4]) | viability at 72 h, 10 µM [5] | viability at 72 h, 30 µM [6] | IC50 (MCF-10A [9]) | Activity (MCF7 [10]) | Activity (MCF7 [11]) | Activity (MCF7 [12]) | Activity (MCF7 [13]) | Activity (MCF7 [14]) | Activity (MCF7 [15]) | Activity (MCF7 [18]) | IC50 (MCF-10A [20]) | selectivity ratio [21] | Activity (MCF7 [22]) | also measured |
| --- | --- | --- | --- | --- | --- | --- | --- | --- | --- | --- | --- | --- | --- | --- | --- | --- | --- | --- | --- | --- | --- |
| 5.07 µM | 7.27 µM | 0.42 µM | COc1cccc(C(=O)/C=C/c2cc(Br)ccc2O)c1 | 26.9% | 28.3% | 38.5% | 55.8% | 33.8% | 66.3% | 40.6 µM | inactive | >50% | Active | Active | Active | Active | inactive | > 60 µM | > 142 | Active | Activity (MCF7 [16]): Active; Activity (MCF7 [17]): Active |
| 3.82 µM | 5.88 µM | 0.28 µM | O=C(/C=C/c1cc(Br)ccc1O)c1ccc(Br)cc1 | 28.7% | 28.3% | 63.5% | 124% | 32.8% | 47.6% | 29.3 µM | inactive | – | – | – | Active | Active | inactive | 15.1 µM | 53 | Active | Activity (MCF7 [23]): inactive; Activity (MCF7 [24]): inactive; Activity (MCF7 [25]): inactive |
| 3.65 µM | 4.52 µM | 0.11 µM | COc1cccc(C(=O)CC2C(C#N)=C(N)Oc3c(OC)cc(Br)cc32)c1 (centres undefined) | 55.9% | 33.9% | 46.1% | 83.3% | 32.3% | 46.3% | 18.9 µM | – | 20% | Active | Active | Active | Active | – | 1.58 µM | 13.4 | Active | Activity (MCF7 [26]): 50%; Activity (MCF7 [27]): Active; Activity (MCF7 [28]): Active; Activity (MCF7 [29]): Active; Activity (MCF7 [30]): Active; Activity (MCF7 [31]): Active; Activity (MCF7 [32]): Active; Activity (MCF7 [33]): Active; inhibition (MCF7 [34]): Active |
